Source: PMC4935662 (Molecular pharmaceutics, 2016)

What was measured:
[1] = cited from earlier work
[2] = single administration at 1.0 mmol/kg in rats; cited from earlier work
[3] = system: blood-brain barrier (BBB); assay: In situ rat brain perfusion of Gd-DTPA, quantitative T1 mapping MRI; format: in vivo, Sprague-Dawley rats; settings: Gd-DTPA 0.6 mmol/kg, brain-ventral
How it was run: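 Adult male Sprague-Dawley rats (250–350 g). A 10-sec saline post-perfusion wash followed. Sacrificed animals underwent quantitative T1 mapping MRI at room temperature; R1 = 1/T1 was taken per brain region.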

[4] = system: blood-brain barrier (BBB); settings: cited from earlier work

Which “time of conversion to the CPT-carboxylate form” value ([1]; phosphate-buffered saline solution containing 4% human plasma) does the source give for `CC[C@@]1(O)C(=O)OCc2c1cc1n(c2=O)Cc2cc3ccccc3nc2-1` [CPT, camptothecin] here?
The value was 11 min.

What about the “pH below which the lactone group is stable” value ([1]; undergoes lactone hydrolysis to CPT-carboxylate at pH 7.4, no reference given) of the same molecule?
Its value is < 5.5.

For `O=C([O-])CN(CCN(CC(=O)[O-])CC(=O)O)CCN(CC(=O)[O-])CC(=O)O.[Gd+3]` [Gd-DTPA, gadolinium-diethylenetriaminepentaacetate], which “tolerability / organ toxicity” value [2] is on record?
The value was “well tolerated without any organ toxicity”.

And the “R1 values, Gd-DTPA in presence of HAV6 compared to Gd-DTPA and vehicle” value ([3]; HAV6 1.0 mM, olfactory bulb, hippocampus, cerebellum, deep-rostral, deep-caudal regions)?
Its value is “more significantly increased R1 values”.

What about the “R1 values, Gd-DTPA and vehicle compared to vehicle only” value ([3]; cortex, deep-caudal) of the same molecule?
The value was “increased R1 values”.

What does the source list for Ac-SHAVSS-NH2 [HAV6, Ac-SHAVSS-NH2]?
brain delivery of IRdye 800cw-PEG delivered 1 h after administration of peptide ([4]; 25 kDa IRdye 800cw-PEG): no enhancement of brain delivery; duration of BBB opening ([4]; Balb/c mice): less than 1 h
